Assay results: ChEMBL document CHEMBL1157060, “Antiviral and anti-inflammatory metabolites from the soft coral Sinularia capillosa” (J Nat Prod, 2010)
Calls of active or inactive are those of the source. No cut-off for these calls is given here.

How the values were obtained:
[1] = tested on: Shigella sonnei; assay: Antibacterial activity against Shigella sonnei ATCC 11060 at 100 ug/ml after 24 hrs; type: functional, organism-based
[2] = tested on: P388; assay: Cytotoxicity against mouse P388 cells after 2 days by MTT assay; type: functional; settings: for EC50: P388, 48 h, read-out: ED50 (the source's name)
In short: (§1)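 The value reported is the ED50 against each tumour cell line. Mithramycin was run as positive control.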

[3] = tested on: Yersinia enterocolitica; assay: Antibacterial activity against Yersinia enterocolitica ATCC 23715 at 100 ug/ml after 24 hrs; type: functional, organism-based
[4] = tested on: HT-29; assay: Cytotoxicity against human HT-29 cells after 2 days by MTT assay; type: functional; in short: as §1
[5] = tested on: Serratia marcescens; assay: Antibacterial activity against Serratia marcescens ATCC 25419 at 100 ug/ml after 24 hrs; type: functional, organism-based
[6] = tested on: RAW264.7; assay: Antiinflammatory activity in mouse RAW264.7 cells assessed as inhibition of LPS-stimulated COX2 expression at 10 uM after 16 hrs by Western blot analysis relative to control; type: functional
In short: (§2)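 LPS-stimulated RAW 264.7 macrophages were treated with each compound at 10 µM. iNOS and COX-2 protein levels were measured by immunoblot, with β-actin also probed. Band intensity was expressed relative to the LPS-alone group, set at 100%. Data are mean ± SEM (n = 5), and significance versus LPS alone was set at P < 0.05. CAPE at 10 µM served as positive control.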

[7] = tested on: Salmonella enterica; assay: Antibacterial activity against Salmonella enteritidis ATCC 13076 at 100 ug/ml after 24 hrs; type: functional, organism-based; settings: Salmonella enterica subsp. enterica serovar Enteritidis
[8] = tested on: A549; assay: Cytotoxicity against human A549 cells after 2 days by MTT assay; type: functional; in short: as §1
[9] = tested on: Klebsiella aerogenes; assay: Antibacterial activity against Enterobacter aerogenes ATCC 13048 at 100 ug/ml after 24 hrs; type: functional, organism-based
[10] = tested on: RAW264.7; assay: Antiinflammatory activity in mouse RAW264.7 cells assessed as inhibition of LPS-stimulated iNOS expression at 10 uM after 16 hrs by Western blot analysis relative to control; type: functional; in short: as §2
[11] = tested on: Human betaherpesvirus 5; assay: Antiviral activity against HCMV assessed as protection from virus-induced cytopathogenicity after 7 days by coulter counter; type: functional, organism-based; settings: Human betaherpesvirus 5, 168 h

SMILES | Activity [1] | EC50 [2] [µM] | Activity [3] | Activity [4] | Activity [5] | inhibition [6] | Activity [7] | Activity [8] | Activity [9] | EC50 ([4]; HT-29, 48 h, read-out: ED50 (the source's name)) [µM] | EC50 ([8]; A549, 48 h, read-out: ED50 (the source's name)) [µM] | Activity [2] | inhibition [10] | IC50 [11] [µM]
C/C(=C\CC[C@]1(C)C=Cc2cc(O)c(C)cc2O1)Cc1cc(C)co1 [CAPILLOBENZOPYRANOL] | inactive | 12.7 | inactive | inactive | inactive | inactive | inactive | inactive | inactive | – | – | – | – | –
CO[C@H](C(=O)[C@@H](O)[C@@H](C)O)[C@@H]1Cc2cc3cc(O[C@H]4C[C@@H](O[C@@H]5C[C@@H](O)[C@H](O)[C@@H](C)O5)[C@H](O)[C@@H](C)O4)c(C)c(O)c3c(O)c2C(=O)[C@H]1O[C@H]1C[C@@H](O[C@@H]2C[C@@H](O)[C@@H](O[C@@H]3C[C@](C)(O)[C@H](O)[C@@H](C)O3)[C@@H](C)O2)[C@H](O)[C@@H](C)O1 [PLICAMYCIN] | – | 0.06 | – | – | – | – | – | – | – | 0.07 | 0.07 | – | – | –
C=CC(=C)C(CCC(C)Cc1cc(C(=O)OC)co1)OC(C)=O (stereo unspecified) | inactive | – | inactive | inactive | inactive | inactive | inactive | inactive | inactive | – | – | inactive | inactive | –
CC1=CC(=O)C(C/C=C(\C)CC/C=C(\C)Cc2cc(C)co2)=CC1=O | inactive | – | inactive | inactive | inactive | – | inactive | inactive | inactive | – | – | inactive | – | 5.9
C=C/C(C)=C/CCC(C)Cc1cc(C(=O)O)co1 (stereo unspecified) | inactive | – | inactive | inactive | inactive | inactive | inactive | inactive | inactive | – | – | inactive | inactive | –
C/C(=C\Cc1cc(O)c(C)cc1O)CC/C=C(\C)Cc1cc(C)co1 | inactive | – | inactive | inactive | inactive | inactive | inactive | inactive | inactive | – | – | inactive | – | 15
C=C1CC[C@H](C)/C(C)=C\[C@H]2[C@H]1CC[C@]2(C)O | inactive | – | inactive | inactive | inactive | inactive | inactive | inactive | inactive | – | – | inactive | inactive | –
CO[C@](C)(CC/C=C(\C)Cc1cc(C)co1)[C@@H]1Cc2cc(O)c(C)cc2O1 [CAPILLOBENZOFURANOL] | inactive | – | inactive | inactive | inactive | inactive | inactive | inactive | inactive | – | – | inactive | inactive | 13.5
CC1(C)CC(O)C[C@@]2(C)OC(=O)C=C12 (stereo partly specified) | inactive | – | inactive | inactive | inactive | inactive | inactive | inactive | inactive | – | – | inactive | inactive | –
CC1=CC(=O)C(C/C=C(\C)CC/C=C(\C)CC/C=C(\C)CC[C@H](O)C(C)(C)O)=CC1=O [CAPILLOQUINONE] | inactive | 9.8 | inactive | inactive | inactive | inactive | inactive | inactive | inactive | – | – | – | – | –
